Assay outcomes from PubChem BioAssay.
GalR3 antag = human GalR3 antagonism; HEK293 GalR3-CNG cAMP membrane potential fluorescence; galR3 body fused to GalR1 C-terminus; inhibition, % at 3 µM; 360,000 tested, 0.44% active;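 active = inhibition above the screen-wide average plus 3 SD, cut at about 13% in these data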;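 note: forskolin and galanin both at EC90 stimulate the cells; cAMP rise reported by CNG channel membrane potential dye signal; 0% = forskolin plus galanin with DMSO and 100% = forskolin alone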
GPR7 antag = blocks human GPR7 receptor signaling | AID 1861 | inhibition, % at 4.4 µM | 290,000 tested, 1.1% active | P48145 | GPR7-expressing cells, fluorescence antagonist assay; in the data active = inhibition above about 16%, passing the limit was not always enough;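 note: cells stimulated with the agonist NPW; 0% = agonist with vehicle and 100% = vehicle without agonist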
OX1R antag-1 = human HCRTR1 antagonism | O43613 | CHO/OX1R cells, Fluo-8 calcium fluorescence, orexin A | inhibition, % at 5 µM | 330,000 tested, 0.43% active | AID 434989;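 active = inhibition above its plate's threshold, mean inhibition of all tested compounds on the plate plus 3 SD, cut at about 37% in these data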;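 note: 0% = orexin A challenge wells and 100% = SB-334867-A antagonist wells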
Target sequence (O43613 whole entry, looked up): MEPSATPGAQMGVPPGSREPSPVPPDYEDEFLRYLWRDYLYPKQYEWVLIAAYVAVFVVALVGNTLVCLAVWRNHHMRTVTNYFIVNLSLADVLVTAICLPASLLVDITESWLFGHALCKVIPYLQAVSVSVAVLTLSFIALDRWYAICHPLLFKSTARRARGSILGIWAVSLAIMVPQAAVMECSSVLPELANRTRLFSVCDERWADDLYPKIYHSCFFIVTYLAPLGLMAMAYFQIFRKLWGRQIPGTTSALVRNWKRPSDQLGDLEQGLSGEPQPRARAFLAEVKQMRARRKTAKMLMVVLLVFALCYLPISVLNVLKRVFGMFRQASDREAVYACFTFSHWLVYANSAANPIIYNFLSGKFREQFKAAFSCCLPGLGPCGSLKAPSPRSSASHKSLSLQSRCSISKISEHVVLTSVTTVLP
OX1R antag-2 = OX1R (human) antagonism; O43613; OX1R-expressing cells, FRET antagonist read-out; inhibition, % at 6.6 µM; 330,000 tested, 1.8% active; AID 485270; in the data active = inhibition mostly above about 38%, no sharp cut-off; inactive = mostly below about 40%;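 note: 0% = agonist challenge alone and 100% = reference antagonist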
CHO parental Ca = counter-screen: ATP calcium response change in parental CHO cells; parental CHO-K1, ATP-induced calcium, Fluo-8 fluorescence; inhibition, % at 5.6 µM; 330,000 tested, 0.63% active; AID 463079;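 active = inhibition above that plate's mean sample inhibition plus 3 SD, cut at about 26% in these data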;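 note: 0% = ATP-challenged DMSO wells and 100% = DMSO wells without ATP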
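Material: parental CHO cells / Compound: single nominal dose of 5.6 µM per compound / Signal: Fluo-8 fluorescence / Replicates: singlicate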
GPR7 antag conf = human GPR7 antagonism, confirmation assay | shares compounds with GPR7 antag | GPR7-expressing cells, calcium fluorescence antagonist mode | inhibition, % at 4.4 µM | 2,400 tested, 52% active | AID 1952; in the data active = inhibition above about 24%;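 note: stimulated with the GPR7 agonist NPW; 0% = agonist plus vehicle and 100% = vehicle alone without agonist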
MCHR1 antag = counter-screen for GPR7 antagonists: antagonists of human MCHR1; shares compounds with GPR7 antag; MCHR1-expressing cells, fluorescence antagonist assay; inhibition, % at 4.4 µM; 2,400 tested, 62% active; AID 2148; in the data active = inhibition above about 22%;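 note: 0% = vehicle with agonist and 100% = vehicle without agonist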
The depositor's hits bear a star; . = not tested or not shown. Most compounds without a hit are left out; they make up all but 3.1% or so of the library.

SMILES | GalR3 antag | GPR7 antag | OX1R antag-1 | OX1R antag-2 | CHO parental Ca | GPR7 antag conf | MCHR1 antag
COc1ccc(S(=O)(=O)NCc2cccs2)cc1 | -4 | 6 | 7 | 7 | -4 | . | .
CC(=O)c1cccc(NC(=O)c2ccc3c(c2)CCCC3)c1 | 2 | 43* | 5 | 33 | -19 | 8 | 41*
CS(=O)(=O)c1ccc(Nc2nc(C(N)c3ccccc3Cl)cs2)cc1 (configuration not stated) | -6 | . | . | . | . | . | .
CC1CCCC(C)N1C(=O)c1ccccc1 (configuration not stated) | -2 | . | . | . | . | . | .
CCn1c(CNC(=O)C2CCCCC2)cc2cc(C)ccc21 | -9 | 28* | . | . | . | -11 | -2
Cc1ccc(OCC(=O)NNC(=O)c2ccc(F)c(S(=O)(=O)N3CCOCC3)c2)cc1C | -5 | . | . | . | . | . | .
CCOC(=O)c1c(-c2ccc(Cl)cc2)csc1NC(=O)CNCc1ccco1 | 2 | -2 | -24 | 35 | -23 | . | .
N=c1n(CCN2CCCC2)c2ccccc2n1CC(O)c1ccco1 (configuration not stated) | 0 | -11 | 4 | 3 | 0 | . | .
N#Cc1cc2c(=O)n3ccccc3nc2n(CC2CCCO2)c1=N (configuration not stated) | . | -9 | . | . | . | . | .
C[C@H](CO)N1C[C@H](C)[C@@H](CN(C)C(=O)Nc2ccc(-c3cccs3)cc2)OCc2cn(nn2)CCCC1=O | -3 | . | . | . | . | . | .
COc1ccc2c3c(cccc13)C(=O)CC2 | -8 | 34* | . | . | . | -23 | 33*
CC(C)(CO)NC(=O)Nc1ccc(Cl)c(Cl)c1 | -1 | 26* | 2 | 2 | 13 | -6 | 10
Cc1ccc(C(=O)C[n+]2cccc3cc(C)ccc32)cc1 | -5 | -18 | -26 | 85 | -16 | . | .
Cc1cc(N2CCN(C(=O)OC(C)(C)C)C[C@@H]2C)ccc1N1CCN(Cc2ccccc2)[C@H](C)C1 | -5 | . | . | . | . | . | .
CC(C)(C)C(=O)NC1(C(F)(F)F)NC(=O)N(Cc2ccccc2)C1=O (configuration not stated) | -4 | 25* | -23 | 20 | -12 | 0 | 9
Cc1ccc(C2c3[nH]c4ccccc4c3C[C@H]3C(=O)N(c4ccccc4C(=O)NCCN4CCOCC4)C(=O)N23)cc1 (some centres not stated) | -6 | 28* | -12 | 9 | -7 | 7 | 22*
CC[n+]1c(/C=C/c2c[nH]c3ccccc23)ccc2cc(C)ccc21 | -10 | 39* | . | . | . | 37* | 80*
COC(=O)[C@]12C[C@H](CC(=O)N3CCOCC3)C(=O)N(Cc3ccccc3)C1=C[C@H](C1CCCC1)O[C@@H]2C | 4 | . | . | . | . | . | .
COc1ccc(NC(=O)C2(C)Cc3c(-c4ccccc4)ccnc3O2)cc1OC (configuration not stated) | -3 | . | . | . | . | . | .
Cc1ccc(Cc2c(-c3cccc(Cl)c3)nc3ccc(Br)cn23)cc1 | -4 | . | . | . | . | . | .
CC1c2[nH]c3ccccc3c2CCN1S(C)(=O)=O (configuration not stated) | -3 | 26* | -18 | 16 | -2 | 4 | 6
CCc1ccccc1NC(=O)c1cc([N+](=O)[O-])ccc1N1CCOCC1 | 2 | 33* | -13 | 36 | -15 | -4 | 5
Cc1ccc(S(=O)(=O)N2CCOCC2)cc1C(=O)NCc1ccccn1 | -6 | . | -11 | 6 | -9 | . | .
CCOC(=O)N1CCN(Cc2cn[nH]c2-c2ccc(-c3ccccc3)cc2)CC1 | -5 | 25* | -24 | 15 | -23 | -9 | -5
Cc1ccc(C(=O)O/N=C(\N)Cc2cccs2)c(Cl)c1 | . | 5 | -3 | 10 | -6 | . | .
SMILES | GalR3 antag | GPR7 antag | OX1R antag-1 | OX1R antag-2 | CHO parental Ca | GPR7 antag conf | MCHR1 antag
CCOc1ccc(NC(=O)CCn2c(=S)oc3ccccc32)cc1 | -11 | 35* | -24 | 1 | -11 | 10 | 6
O=c1cc(O)cc2n1CCC2 | -6 | . | . | . | . | . | .
COc1cccc(CN2CCN(C(=O)Nc3ccc([N+](=O)[O-])cc3)CC2)c1 | -7 | 29* | -3 | 18 | 19 | 41* | 68*
CC(=O)Nc1ccc2c(c1)CCc1ccccc1-2 | -10 | 16 | -3 | 0 | 0 | . | .
Cc1ccc2c(c1)c1c(n2CC(O)CNC2CCCC2)CCCC1 (configuration not stated) | -4 | 23* | -18 | 3 | -5 | 53* | 41*
COc1cccc(-n2ccnc2SCC(=O)Nc2cc(OC)ccc2OC)c1 | -2 | 38* | 3 | 32 | -45 | 19 | 38*
CCCCc1cc(O)c(CCCC)c(O)c1 | -5 | 93* | 102* | 8 | 80* | 93* | 96*
Cc1ccc2oc(C(=O)Nc3cc(C)on3)c(C)c2c1 | -2 | . | -23 | 13 | -11 | . | .
O=C(N/N=C/c1ccco1)c1ccc2nc[nH]c2c1 | -8 | -6 | -8 | 3 | -21 | . | .
CC(=O)c1ccc(-c2ccc(C(=O)NCC3CCCO3)o2)cc1 (configuration not stated) | -5 | . | -12 | 41 | -7 | . | .
CC(C)CNS(=O)(=O)c1ccc(NC(=O)Cn2nc(-c3ccc(F)cc3)ccc2=O)cc1 | -10 | 33* | -5 | 16 | -16 | -1 | 8
CC(Sc1nnc2ccccn12)C(=O)NCc1ccc2c(c1)OCO2 (configuration not stated) | -2 | 2 | 7 | 0 | -13 | . | .
O=C(COC(=O)C1CC2C=CC1C2)NCCc1ccccc1 (configuration not stated) | -2 | 25* | 2 | 16 | 10 | 12 | 1
C/C(=N\NC(=O)c1ccc2c(c1)OCO2)c1ccc(NC(=O)CCCC(=O)O)cc1 | -3 | 22* | . | . | . | 4 | 8
NS(=O)(=O)c1ccc(CCNC(=O)COC(=O)CC(c2ccccc2)c2ccccc2)cc1 | -3 | 52* | -21 | 24 | -7 | 2 | 69*
CCCCNc1c2c3c(cccc3n(C)c1=O)C(=O)c1ccccc1-2 | . | 21* | 91* | 12 | 77* | 65* | 81*
O=C(Cc1ccccc1)NCC1COc2ccccc2O1 (configuration not stated) | -4 | -2 | -2 | 18 | 8 | . | .
O=C(COC(=O)CCC(=O)c1cccs1)Nc1ccc(S(=O)(=O)N2CCOCC2)cc1 | -3 | -2 | -4 | 7 | 10 | . | .
Cc1ccccc1NC(=S)N(Cc1cccs1)C1CCCCC1 | 5 | -22 | -19 | 7 | -8 | . | .
Cc1cc(-c2ccc(C)c(S(=O)(=O)N3CCN(c4ccccn4)CC3)c2)on1 | -1 | 28* | -12 | 10 | -17 | 32* | 62*
